We go through 12 compounds from ChEMBL document CHEMBL1152281, “2-Alkylamino- and alkoxy-substituted 2-amino-1,3,4-oxadiazoles-O-Alkyl benzohydroxamate esters replacements retain the desired inhibition and selectivity against MEK (MAP ERK kinase)” (Bioorg Med Chem Lett, 2008).

Data set [1] can be described thus: Solubility in sodium phosphate buffer at pH 6.5 by HPLC.
The nature of data set [2]: Metabolic stability in human liver microsomes assessed as half life. A general note: Liver microsomes are a subcellular fraction often used to study metabolism.
Data set [3] deals with Colon 26. Nature of the data set: Antitumor activity against mouse Colon 26 cells implanted in mouse assessed as <62 mg decrease in tumor mass at 100 mg/kg, po administered BID on day 9 to day 15. The data set is classed as functional, organism-based. Also noted: dose 100 mg/kg.
Data set [4] relates to Mus musculus. Nature of the data set: Toxicity in mouse Colon 26 cells implanted mouse assessed as body weight loss at 100 mg/kg, po administered BID on day 9 to day 15. The conditions noted are these: in vivo. The data set is classed as organism-based. More on the design: dose 100 mg/kg, route oral. The essentials: (§1)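 Mice bearing subcutaneous Colon 26 tumours were gavaged daily or BID on days 9–15 (3 per group). Toxicity was taken as maximum treatment-related weight loss, expressed as percent of mean group weight at initial treatment, with the day of maximum loss recorded; a net weight gain is noted as "+". Vehicle was 5% EtOH + 5% Tween 80 in saline.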

The test system of data set [5] is Colon 26. Briefly: Antitumor activity against mouse Colon 26 cells implanted in mouse at 100 mg/kg, po administered BID on day 9 to day 15. The data set is classed as functional.
Data set [6] deals with Colon 26. Briefly: Antitumor activity against mouse Colon 26 cells implanted in mouse assessed as 50% decrease in tumor mass at 100 mg/kg, po administered BID on day 9 to day 15. The data set is classed as functional, organism-based. Also noted: dose 100 mg/kg.
Data set [7] relates to Colon 26. Nature of the data set: Antitumor activity against mouse Colon 26 cells implanted in mouse at 300 mg/kg, po administered on day 9 to day 15. It counts as functional.
Data set [8] relates to Mus musculus. Briefly: Ex vivo inhibition of MEK in mouse Colon 26 cells implanted mouse assessed as suppression of ERK-phosphorylation at 100 mg/kg, po after 10 hrs by Western blot. More on the design: dose 100 mg/kg. It counts as functional, organism-based. A digest of the protocol: (§2)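 Mice bearing subcutaneous colon 26 tumours received a single oral dose. At each time point tumours were excised, and p-ERK levels were measured by Western blot against vehicle-treated controls.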
On the technique in general: Immunoblotting shows a protein as a band on a membrane.

Data set [9] has as its system Colon 26. Nature of the data set: Antitumor activity against mouse Colon 26 cells implanted in mouse at 50 mg/kg, po administered BID on day 9 to day 15. The data set is classed as functional.
The test system of data set [10] is Mus musculus. Briefly: Toxicity in mouse Colon 26 cells implanted mouse assessed as increase in body weight at 50 mg/kg, po administered BID on day 9 to day 15. The data set is classed as organism-based. Also noted: dose 50 mg/kg, route oral. The conditions noted are these: in vivo. The essentials: as §1
Data set [11] deals with Colon 26. Briefly: Antitumor activity against mouse Colon 26 cells implanted in mouse at 150 mg/kg, po administered BID on day 9 to day 15. It counts as functional.
Data set [12] deals with Mus musculus. Briefly: Toxicity in mouse Colon 26 cells implanted mouse assessed as increase in body weight at 100 mg/kg, po administered BID on day 9 to day 15. The data set is classed as organism-based. Conditions: in vivo. More on the design: dose 100 mg/kg, route oral. The essentials:
as §1

The test system of data set [13] is Colon 26. Briefly: Antitumor activity against mouse Colon 26 cells implanted in mouse assessed as <62 mg decrease in tumor mass at 300 mg/kg, po administered on day 9 to day 15. The data set is classed as functional, organism-based. Also noted: dose 300 mg/kg.
Data set [14] relates to Mus musculus. Nature of the data set: Toxicity in mouse Colon 26 cells implanted mouse assessed as body weight loss at 200 mg/kg, po administered on day 9 to day 15. Also noted: dose 200 mg/kg, route oral. The data set is classed as organism-based. Conditions: in vivo. The essentials: as §1
Data set [15] relates to Colon 26. Briefly: Antitumor activity against mouse Colon 26 cells implanted in mouse at 100 mg/kg, po administered on day 9 to day 15. The data set is classed as functional.
Data set [16] has as its system Mus musculus. Briefly: Toxicity in mouse Colon 26 cells implanted mouse assessed as body weight loss at 300 mg/kg, po administered on day 9 to day 15. It counts as organism-based. Also noted: dose 300 mg/kg, route oral. Conditions: in vivo. The essentials: as §1
In data set [17] the test system is Mus musculus. Briefly: Toxicity in mouse Colon 26 cells implanted mouse assessed as body weight loss at 150 mg/kg, po administered BID on day 9 to day 15. It counts as organism-based. More on the design: dose 150 mg/kg, route oral. Conditions: in vivo. A digest of the protocol: as §1
The subject of data set [18] is Mus musculus. Briefly: Ex vivo inhibition of MEK in mouse Colon 26 cells implanted mouse assessed as suppression of ERK-phosphorylation at 12.5 mg/kg, po after 10 hrs by Western blot. It counts as functional, organism-based. Also noted: dose 12.5 mg/kg. The essentials:
as §2

For data set [19], the system named is Colon 26. Nature of the data set: Antitumor activity against mouse Colon 26 cells implanted in mouse assessed as <62 mg decrease in tumor mass at 150 mg/kg, po administered BID on day 9 to day 15. Also noted: dose 150 mg/kg. It counts as functional, organism-based.
The test system of data set [20] is Colon 26. Nature of the data set: Antitumor activity against mouse Colon 26 cells implanted in mouse at 200 mg/kg, po administered on day 9 to day 15. It counts as functional.
Data set [21] deals with Colon 26. Nature of the data set: Antitumor activity against mouse Colon 26 cells implanted in mouse assessed as <62 mg decrease in tumor mass at 50 mg/kg, po administered BID on day 9 to day 15. The data set is classed as functional, organism-based. Also noted: dose 50 mg/kg.
Data set [22] relates to Mus musculus. Nature of the data set: Toxicity in mouse Colon 26 cells implanted mouse assessed as increase in body weight at 100 mg/kg, po administered on day 9 to day 15. More on the design: dose 100 mg/kg, route oral. The conditions noted are these: in vivo. It counts as organism-based. A digest of the protocol:
as §1

Data set [23] deals with Colon 26. Nature of the data set: Antitumor activity against mouse Colon 26 cells implanted in mouse assessed as 50% decrease in tumor mass at 50 mg/kg, po administered BID on day 9 to day 15. More on the design: dose 50 mg/kg. The data set is classed as functional, organism-based.
Data set [24] has as its system Colon 26. Nature of the data set: Antitumor activity against mouse Colon 26 cells implanted in mouse assessed as <62 mg decrease in tumor mass at 100 mg/kg, po administered on day 9 to day 15. The data set is classed as functional, organism-based. More on the design: dose 100 mg/kg.

Molecules are shown by their SMILES. Converted amounts (≈) assume the structure as drawn. The source made the active and inactive calls.

In general, solubility refers to the dissolved amount per volume that the medium holds. A lower solubility goes with a poorly soluble substance. As to `Nc1nnc(-c2ccc(F)c(F)c2Nc2ccc(I)cc2F)o1`, the solubility in data set [1] is < 3 µg/mL.

By half-life is commonly meant the time needed for the level to fall by half in the phase considered. `Fc1cc(I)ccc1Nc1c(-c2nnc(NCCCN3CCOCC3)o2)ccc(F)c1F`: the half-life in data set [2] turned out to be 40 min. The solubility in data set [1] is < 3 µg/mL.

For `NCCNc1nnc(-c2ccc(F)c(F)c2Nc2ccc(I)cc2F)o1`, the half-life in data set [2] came out at 40 min. The solubility in data set [1] is < 3 µg/mL.

Consider `OCCNc1nnc(-c2ccc(F)c(F)c2Nc2ccc(I)cc2F)o1`, for which, in data set [2], the half-life came out at 40 min. Also, in [1], the solubility was < 3 µg/mL.

Regarding `OCCCCCNc1nnc(-c2ccc(F)c(F)c2Nc2ccc(I)cc2F)o1`, the half-life in data set [2] worked out at 40 min. In addition, the solubility in [1] is < 3 µg/mL.

Regarding `OCCCCNc1nnc(-c2ccc(F)c(F)c2Nc2ccc(I)cc2F)o1`, the half-life in [2] stood at 40 min. Besides, in data set [1], the solubility is < 3 µg/mL.

With `CCN(CC)CCCNc1nnc(-c2ccc(F)c(F)c2Nc2ccc(I)cc2F)o1`, the half-life in [2] stood at 40 min. Further, in [1], the solubility is < 3 µg/mL.

Take `O=C(NOCC1CC1)c1ccc(F)c(F)c1Nc1ccc(I)cc1Cl` [CI-1040]: the result in the data set with Colon 26 [3] and in the data set on Colon 26 [6] was inactive. For the same compound, the half-life in data set [2] was found to be 8 min. The Activity in the data set with Mus musculus [4] turned out to be 4.8%. This compound also gave an LCK in the data set with Colon 26 [5] of 0.1.

As to `COCCCNc1nnc(-c2ccc(F)c(F)c2Nc2ccc(I)cc2F)o1`, in data set [2], the half-life worked out at 35 min. Moreover, in data set [1], the solubility was < 3 µg/mL.

As for `OCCCNc1nnc(-c2ccc(F)c(F)c2Nc2ccc(I)cc2F)o1`, the half-life in [2] came out at 40 min. Besides, the solubility in data set [1] is < 3 µg/mL.

As to `NCCCNc1nnc(-c2ccc(F)c(F)c2Nc2ccc(I)cc2F)o1`, the half-life in [2] turned out to be 40 min. In data set [1], this compound gave a solubility of 5.4 µg/mL (≈ 11 µM).

For the compound `CNCCNc1nnc(-c2ccc(F)c(F)c2Nc2ccc(I)cc2F)o1`, the LCK is listed as 0.3 with Colon 26 [7]; 0.1 with Colon 26 [9]; 0.4 with Colon 26 [11]; 0 with Colon 26 [15]; 0.2 in the data set on Colon 26 [5]; 0.3 in the data set on Colon 26 [20]. In addition, the result with Mus musculus [8], with Colon 26 [3], in the data set on Colon 26 [13], in the data set on Mus musculus [18] and with Colon 26 [19] was Active. Also, the Activity entry is on record as “Toxic” in the data set on Mus musculus [10]; “Toxic” in the data set with Mus musculus [12]; 0.1% in the data set on Mus musculus [14]; 4.5% in the data set with Mus musculus [16]; 4% in the data set on Mus musculus [17]; “Toxic” in the data set with Mus musculus [22]. Further, in [2], the half-life was 40 min. Moreover, the solubility in [1] amounted to 6.7 µg/mL (≈ 13.7 µM). The result with Colon 26 [21], in the data set on Colon 26 [23] and in the data set with Colon 26 [24] was inactive.
